High-throughput results from PubChem.
Tb MetRS inh: T. brucei MetRS inhibitors, primary screen, biochemical, luminescence; methionyl-tRNA synthetase (Trypanosoma brucei brucei); purified T. brucei MetRS, ATP depletion, Kinase-Glo luminescence; inhibition, % at 11.9 µM; 360,000 tested, 0.4% active;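 active = inhibition above a per-plate cutoff of the control wells' mean inhibition plus 3 SD, cut at about 5.5% in these data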
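Measured by: Kinase-Glo luciferase luminescence reporting remaining unconsumed ATP. Material: purified T. brucei MetRS enzyme. Doses: 11.9 µM compound single dose, 0.9% DMSO. Medium: HEPES buffer containing pyrophosphatase, BSA, spermine, DTT. Times: 15 min preincubation, 2 h reaction, all 25 °C. Reagent: methionine, ATP and bulk E. coli tRNA.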
H9c2 protect: cardioprotection against H2O2-induced cell death, primary screen, uHTS, H9c2 cells, ATPLite luminescence; AID 588492, 2011; 360,000 tested, 0.63% active; H9c2 cardiomyocytes, H2O2 injury protection, 2 h; protection from H2O2 cell death, % at 20 µM;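 active = compounds giving at least 50% protection of heart cells from peroxide-induced death in the single-dose screen, raw or plate-pattern-corrected value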
PKA-R1A activ: activators of PKA-R1A holoenzyme, primary screen, biochemical, fluorescence polarization, Cy5-IP20, bovine R1A, mouse PKAc. cAMP-dependent protein kinase type I-alpha regulatory subunit (Bos taurus) + …. PKA-R1A dissociation; scaled: DMSO 0%, 113 µM cGMP 100%. activation, % at 11.4 µM. 340,000 tested, 0.083% active;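 active = percent activation above the mean of all tested compounds plus 3 SD, cut at about 19% in these data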;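 note: higher means more PKAc released from R1A so a rise in polarization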
Rin1 Abl inh: inhibitors of Rin1-Abl protein binding, primary screen, biochemical, TR-FRET; Tyrosine-protein kinase ABL1 (Homo sapiens) + Ras and Rab interactor 1 (Homo sapiens), …; AID 588664, 2011; inhibition, % at 7.35 µM; 360,000 tested, 0.4% active; in the data active = inhibition above about 5%, passing the limit was not always enough
PKA-R2B activ: activators of PKA-R2B holoenzyme, primary screen, biochemical, fluorescence polarization, Cy5-IP20, human; cAMP-dependent protein kinase catalytic subunit beta (Homo sapiens) + cAMP-dependent …; PKA-R2B holoenzyme dissociation; R2B truncated from residue 108, S112A mutant; 0% DMSO only, 100% 113 µM cGMP; activation, % at 11.4 µM; 340,000 tested, 0.079% active;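 active = activation above a cutoff set at the mean over all compounds plus 3 SD, cut at about 18% in these data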;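 note: higher means more holoenzyme dissociation and a rise in polarization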
Each line names hits and unclear results; the compound was inactive in the other large screens. In the library only some 1.5% were active in any assay of this set; here they are far more common.

Nc1ccc(NC(=O)c2ccco2)c(Cl)c1	none
CC1(C(=O)NS(=O)(=O)c2cccc(C#N)c2)CCN1C(=O)c1ccco1 (stereo unspecified)	none (no result: PKA-R1A activ, PKA-R2B activ)
NS(=O)(=O)c1ccc(N=Cc2c(O)n(-c3nccs3)c(=O)c3ccccc23)cc1	H9c2 protect 52
CC(C)CC(C(=O)N1CCOCC1)N1Cc2ccccc2C1=O (stereo unspecified)	none
O=C(OCCc1ccccc1)c1cc(O)c(O)c(O)c1	none
CN1CCN(C(c2cccnc2)c2ccc3cccnc3c2O)CC1 (stereo unspecified)	H9c2 protect 61.8
O=c1[nH]c(CN2CCCC2)nc2sc3c(c12)CCC3	H9c2 protect 56
Cc1ccccc1Cn1ccc(NC(=O)c2cnn3c(C(F)(F)F)cc(-c4ccco4)nc23)n1	H9c2 protect 60
COc1cccc(NC(=O)C/C(C)=N/NC(=O)c2ccccc2Cl)c1	none
CS(=O)(=O)N(Cc1ccc(C(=O)NCCSc2ccccn2)cc1)c1ccccc1	H9c2 protect 62
COc1ccc(Nc2nc(-c3cccs3)nc3ccccc23)cc1S(=O)(=O)N1CCOCC1	H9c2 protect 67
Cc1cc(NC(=O)COc2ccccc2C)no1	none
c1ccc(-c2nc(-n3ccnc3)nc(-n3ccnc3)n2)cc1	H9c2 protect 74
O=C(NCCCn1ccnc1)c1ccc(COc2ccccc2)o1	none
CCc1cc(C(=O)N2CCN(c3ncccn3)CC2)sc1C	none
Cc1ccc(-c2ccc(CCC(=O)O)n2-c2ccc(O)cc2)cc1	none
O=C(Oc1ccccc1)c1cc(O)c(O)c(O)c1	H9c2 protect 74.8 (no result: PKA-R1A activ, PKA-R2B activ)
CCOc1ccc2[nH]c3c(N4CCN(c5ccccn5)CC4)ncnc3c2c1	none
CC(=O)Nc1cccc(-c2cc(NC=O)c3ncc(-c4ccc(C(C)=O)cc4)n3c2)c1	H9c2 protect 93 (no result: PKA-R1A activ, PKA-R2B activ)
COc1ccc(COc2cc(-c3cccc(OC)c3)nc3ccc(NC(=O)c4cccnc4)cc23)cc1	H9c2 protect 91.2
CC(=O)c1ccc(-c2cnc3c(NC=O)cc(-c4ccc(N5CCN(C)CC5)cc4)cn23)cc1	none (no result: PKA-R1A activ, PKA-R2B activ)
Cc1cc(NC(=O)COc2nnc(-c3ccccc3)c3ccccc23)no1	H9c2 protect 48
COCCn1nnnc1CN(CCc1ccccc1)Cc1cc2cc(OC)ccc2[nH]c1=O	H9c2 protect 64
O=c1[nH][nH]c2c(N=Cc3ccccc3O)ccc(F)c12	Rin1 Abl inh 17
OCC1(CCOc2ccccc2)CCN(Cc2cn[nH]c2-c2ccc(F)cc2)CC1	none
CCN(CC(=O)Nc1ccc(OC)cc1)C(=O)c1cc(-c2cccs2)nn1-c1ccccc1	H9c2 protect 69
COc1ccc(NC(=O)c2cc(-c3ccccn3)nc3ccccc23)cc1S(=O)(=O)N(C)C	H9c2 protect 89
Cc1ccc(Cn2c(C)c(C(=O)NCc3cccs3)sc2=O)cc1	none (no result: PKA-R1A activ, PKA-R2B activ)
O=c1[nH]c(N2CCOCC2)cc2ccccc12	H9c2 protect 56
CS/C(Nc1cc(Cl)ccc1Cl)=C(/C#N)C(=O)c1ccco1	none
Cc1ccc(C(=O)N2CCCC(CCC(=O)N3CCN(c4ccccn4)CC3)C2)cc1 (stereo unspecified)	none
CC(=O)Nc1cccc(-c2cc(NC(C)=O)c3ncc(-c4cccc(C(C)=O)c4)n3c2)c1	H9c2 protect 59 (no result: PKA-R1A activ, PKA-R2B activ)
COc1ccccc1NC(=O)c1cc(-c2ccc(OC)c(OC)c2)nc2ccccc12	H9c2 protect 57
CCCNC(=O)c1ccc2c(=O)c(O)c(-c3ccsc3)[nH]c2c1	H9c2 protect 51
CCO[C@H]1OC(C(=O)NCc2nc3ccccc3[nH]2)=C[C@@H](c2ccccc2)[C@@H]1CCCO	none
Oc1c(Br)cc(Br)cc1C=Nc1ccc2c(c1)OCCO2	H9c2 protect 84
Cc1ccc(N2CC(C(=O)NCc3ccc4c(c3)OCO4)CC2=O)cc1C (stereo unspecified)	none
COc1cc(/C=C2\SC(=S)N(CCC(=O)Nc3ccccc3)C2=O)cc(OC)c1OC	none
COc1cc(-c2cc(C(=O)OCC(=O)NC3CC3)c3ccccc3n2)cc(OC)c1OC	H9c2 protect 64
O=C(Nc1ccc2c(c1)OCO2)c1cnn2c(C(F)(F)F)cc(-c3ccco3)nc12	H9c2 protect 93
COc1ccc(C(CNC(=O)C(C)(C)Oc2ccc(Cl)cc2)N2CCOCC2)cc1 (stereo unspecified)	none
COC(=O)c1ccc(C(=O)OC)c(NC(=O)COC(=O)C23CC4CC(CC(O)(C4)C2)C3)c1	H9c2 protect 88
CCO[C@@H]1OC(C(=O)NCc2ccccc2)=C[C@H](c2csc3ccccc23)[C@H]1CCCO	none
CCNc1nc(NCC)n2c(SCC(=O)Nc3ccccc3[N+](=O)[O-])nnc2n1	none
O=C(c1ccc(-c2nc3ccccc3s2)o1)N1CCN(c2ccccc2O)CC1	H9c2 protect 52
O=C(Nc1cc(=O)c2ccccc2o1)N1CCCCC1	H9c2 protect 104
Cc1cscc1-c1nc(NCC2CC2)nc2ccsc12	none (no result: PKA-R1A activ, PKA-R2B activ)
COc1ccc(-c2cc(NC=O)c3ncc(-c4ccc(C(C)=O)cc4)n3c2)cn1	H9c2 protect 64 (no result: PKA-R1A activ, PKA-R2B activ)
Oc1c(Cl)cc(Cl)cc1C=Nc1ccc(N2CCOCC2)cc1	H9c2 protect 65
CCn1c(SCC(=O)N2c3ccccc3CCc3ccccc32)nc2c1c(=O)n(C)c(=O)n2C	none
CCCCCCn1cnc2c(c1=O)c1nc3ccccc3nc1n2/N=C/c1ccco1	H9c2 protect 55
Cc1cc(C(=O)NCC(=O)OC(C)C(=O)N2CCOCC2)ccc1[N+](=O)[O-] (stereo unspecified)	none
COc1ccc(COc2cc(-c3cccc(OC)c3)nc3ccc(NC(=O)c4ccc(OC)cc4)cc23)cc1	H9c2 protect 57.8
Cc1ccc2c(c1)CCCN2C(=O)CCc1nc2ccccc2c(=O)[nH]1	H9c2 protect 76
CCCCN1CC(COCc2ccccc2)Oc2cccc(OCCN3C(=O)[C@@H]4[C@H](C3=O)C3C=C[C@H]4C3)c2S1(=O)=O (stereo partly specified)	H9c2 protect 71
Cc1ccc(C)c(C2=NNC(=NCc3ccccc3)SC2)c1	none
CCCOc1ccc(N2C(=O)CC(SCCc3nc4ccccc4[nH]3)C2=O)cc1 (stereo unspecified)	none
c1ccc(N2CCN(c3nc4ccccc4n4cnnc34)CC2)cc1	none
